Measurements reported in paper PMC7164687 (Antiviral research, 2020).
Structures can show the parent of a compound that is named as a salt.

Tests used:
HIV-1LAI = assay: microbe, parasite or virus in culture; type: cell-based; conditions: Human immunodeficiency virus 1, MT2, 168 h, read-out: IC50 against HIV-1LAI
[1] = Cytotoxicity assay in PXB cells; type: cell-based; conditions: human
HBVWT^D = assay: microbe, parasite or virus in culture; type: cell-based; conditions: Hepatitis B virus, HepG2.2.15, read-out: anti-HBV activity IC50
PXB cells = assay: Cytotoxicity assay in PXB cells; type: cell-based; conditions: read-out: CC50 in PXB cells; PXB cells, continuous exposure; mean ± 1 S.D.
HBVWT^Ce = HBVWT^Ce viremia in infected human-liver-chimeric mice; type: in vivo; conditions: for reduction of HBVWT^Ce DNA (viremia), day 14: 14 days, average reduction by day 14
HBVETV^R = HBVETV^R viremia in infected human-liver-chimeric mice; type: in vivo; conditions: for reduction of HBVETV^R viremia, day 14: 14 days, average reduction by day 14; for block of HBVETV^R viremia: once-daily peroral 1 mg/kg/day over 14 days, abstract
How it was run: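 uPA/SCID mice with livers repopulated by human hepatocytes, infected with recombinant ETV-resistant HBV clone (L180M/S202G/M204V). Dosing began 7–14 weeks after inoculation: test compound, ETV or saline given intragastrically at 1 mg/kg once daily for 14 days, n=2–4 per group. Serum HBV-DNA (S gene) measured by real-time PCR. Change from day 0 compared by repeated-measures ANOVA, two-tailed, uncorrected.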

[2] = test system: human DNA polymerases, α, β, and γ; conditions: ref Nakata et al., 2007; cited from earlier work
[3] = type: in vivo, human-liver-chimeric mice; conditions: 1 mg/kg/day oral, 14 days, HBV-infected mice
[4] = CC50 in PXB cells, PXB cells, continuous exposure, mean ± 1 S.D.
[5] = 1 mg/kg/day oral, average reduction by 3 days after start

Structure (SMILES): Nc1ccn([C@@H]2CS[C@H](CO)O2)c(=O)n1 [3TC, lamivudine]
- IC50 (HIV-1LAI): 660 ± 150 nM
- CC50 [1, 4]: > 100000 nM

Structure (SMILES): CC(C)(C)C(=O)OCOP(=O)(COCCn1cnc2c(N)ncnc21)OCOC(=O)C(C)(C)C [ADV, adefovir dipivoxil]
- IC50 (HIV-1LAI): 660 ± 200 nM
- CC50 [1, 4]: 71500 ± 19300 nM

Structure (SMILES): N#C[C@]1(CO)O[C@@H](n2cnc3c(N)ncnc32)C[C@@H]1O [CdA, 4’-C-cyano-2’-deoxyadenosine]
- IC50 (HIV-1LAI): 94 ± 4 nM
- CC50 [1, 4]: 5400 ± 1500 nM

Structure (SMILES): N#C[C@]1(CO)O[C@@H](n2cc(F)c3c(N)ncnc32)C[C@@H]1O [CdFA, 4’-C-cyano-7-deaza-7-fluoro-2’-deoxyadenosine]
- IC50 (HBVWT^D): ~26 nM
- IC50 (HIV-1LAI): 880 ± 10 nM
- CC50 (PXB cells): 55900 ± 5700 nM
- reduction of HBVWT^Ce DNA (viremia), day 14 (HBVWT^Ce; 1 mg/kg/day oral): 0.7 log10 copies/mL
- reduction of HBVWT^Ce DNA (viremia), day 3 (HBVWT^Ce; [5]): 0.5 log10 copies/mL
- block of HBVWT viremia (HBVWT^Ce; once-daily peroral 1 mg/kg/day over 14 days, abstract): 0.7 logs
- reduction of HBVETV^R viremia, day 14 (HBVETV^R; 1 mg/kg/day oral): 1.2 log10 copies/mL
- reduction of HBVETV^R viremia, day 3 (HBVETV^R; [5]): 0.6 log10 copies/mL
- block of HBVETV^R viremia (HBVETV^R): 1.2 logs

Structure (SMILES): N#C[C@]1(CO)O[C@@H](n2cnc3c(=O)[nH]c(N)nc32)C[C@@H]1O [CdG, 4’-C-cyano-2’-deoxyguanosine]
- IC50 (HIV-1LAI): 0.6 ± 0.1 nM
- CC50 [1, 4]: 370 ± 30 nM

Structure (SMILES): C#C[C@]1(CO)O[C@@H](n2cnc3c(N)nc(F)nc32)C[C@@H]1O [EFdA, 4’-ethynyl-2-fluoro-2’-deoxyadenosine]
- inhibition of the activity of human DNA polymerases α, β, and γ [2]: little inhibition

Structure (SMILES): C=C1[C@H](CO)[C@@H](O)C[C@@H]1n1cnc2c(=O)[nH]c(N)nc21 [ETV, entecavir]
- IC50 (HIV-1LAI): 1000 ± 400 nM
- CC50 [1, 4]: 252000 ± 37500 nM
- reduction of HBVWT^Ce DNA (viremia), day 14 (HBVWT^Ce; 1 mg/kg/day oral): 2.2 log10 copies/mL
- reduction of HBVETV^R viremia, day 14 (HBVETV^R; 1 mg/kg/day oral): 0.5 log10 copies/mL
- block of HBVETV^R viremia (HBVETV^R): only slightly suppressed
- changes in serum human albumin levels [3]: no significant differences

Structure (SMILES): CC(C)OC(=O)[C@H](C)N[P@](=O)(CO[C@H](C)Cn1cnc2c(N)ncnc21)Oc1ccccc1 [TAF, tenofovir alafenamide]
- IC50 (HIV-1LAI): 4 ± 2 nM
- CC50 [1]: 5700 ± 1900 nM

Structure (SMILES): CC(C)OC(=O)OCOP(=O)(CO[C@H](C)Cn1cnc2c(N)ncnc21)OCOC(=O)OC(C)C [TDF, tenofovir disoproxil fumarate]
- IC50 (HIV-1LAI): 30 ± 10 nM
- CC50 ([1]; PXB cells): 33400 ± 10900 nM
